Measurements as given in ChEMBL document CHEMBL1811777, “Rational design of potent, small, synthetic allosteric inhibitors of thrombin” (J Med Chem, 2011).
The source made the active and inactive calls. The rule behind the calls is not given here.

Tests used:
Prothrombin [1] = target: T1, Prothrombin (Homo sapiens, UniProt P00734); assay: Inhibition of human alpha-thrombin assessed as spectrozyme TH hydrolysis after 10 mins by spectrophotometric analysis
How it was run: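 Human α-thrombin (~5 nM initial) preincubated 10 min with inhibitor (4 μg/ml to 5 mg/ml stocks) at 25 °C. Buffer: 20 mM Tris-HCl pH 7.4, 100 mM NaCl, 2.5 mM CaCl2, 0.1% PEG 8000. Fractional residual activity fitted to logistic equation (Hill slope fixed at 1) for IC50 and efficacy ΔY.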

Plasma [2] = assay: Anticoagulant activity in human plasma assessed as concentration required to double the activated partial thromboplastin time; assay type: functional
Plasma [3] = assay: Anticoagulant activity in human plasma assessed as concentration required to double the prothrombin time; assay type: functional
How it was run: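 One-stage recalcification PT on a fibrometer. 10 μL inhibitor brought to 100 μL with citrated human plasma, incubated 30 s at 37 °C, then 200 μL prewarmed thromboplastin added and clotting time recorded. Deionized water gave baseline clotting time. Duplicates; concentration doubling PT read from clotting time versus concentration.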

Prothrombin [4] = target: T1, Prothrombin; assay: Non-competitive inhibition of human alpha-thrombin assessed as spectrozyme TH hydrolysis at 1.5 to 30 uM by Michaelis-Menten equation analysis
How it was run: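 Spectrozyme TH (10 to 600 μM) hydrolysed by 5–10 nM human thrombin at fixed inhibitor levels (0–30 μM) in 20 mM Tris-HCl pH 7.4, 37 °C. Initial rate taken from linear A405 rise with under 10% substrate consumption. KM and VMAX obtained by fitting the Michaelis-Menten equation.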

Row | SMILES | IC50 (Prothrombin [1]; read-out: IC50) [µM] | IC50 (Prothrombin [1]; read-out: pIC50 (converted)) [µM] | inhibition (Prothrombin [4]) | 2aPTT (Plasma [2]) [µM] | 2PT (Plasma [3]) [µM]
1 | CCOC(=O)c1c(C)oc2cc(OC)c(OCc3oc4cc(OS(=O)(=O)O)c(OS(=O)(=O)O)cc4c3C(=O)OCC)cc12 | 365 | 363 |  |  | 
2 | CCOC(=O)c1c(C)oc2cc(OC(=O)c3ccc(OC)cc3)c(OS(=O)(=O)[O-])cc12.[Na+] | 520 |  |  | 1250 | 1200
3 | COc1cc2oc(C)c(C(=O)O)c2cc1OCc1oc2cc(OC)c(OS(=O)(=O)[O-])cc2c1C(=O)O.[Na+] | 374 |  |  | >1000 | 
4 | CCOC(=O)c1c(COc2cc3c(C(=O)OCC)c(CN4CCOCC4)oc3cc2OC)oc2cc(OC)c(OS(=O)(=O)O)cc12 | 129 | 129 |  |  | 
5 | CCOC(=O)c1c(C)oc2cc(OCC)c(OCc3oc4cc(OCC)c(OS(=O)(=O)[O-])cc4c3C(=O)OCC)cc12.[Na+] | 121 |  |  | 530 | 
6 | CCOC(=O)c1c(C)oc2cc(OCc3oc4cc(OC)c(OS(=O)(=O)O)cc4c3C(=O)OCC)c(OS(=O)(=O)O)cc12 | 764 | 759 |  |  | 
7 | COc1cc2oc(C)c(C(=O)OC(C)(C)C)c2cc1OCc1oc2cc(OC)c(OS(=O)(=O)[O-])cc2c1C(=O)OC(C)(C)C.[Na+] | 7.3 | 7.24 |  | 355 | 
8 | COC(=O)c1c(C)oc2cc(OC)c(OCc3oc4cc(OC)c(OS(=O)(=O)[O-])cc4c3C(=O)OC)cc12.[Na+] | 37 | 37.2 |  | >1000 | 850
9 | CCOC(=O)c1c(C)oc2cc(OCOC)c(OS(=O)(=O)[O-])cc12.[Na+] | > 16000 |  |  | >1200 | 
10 | CCOC(=O)c1c(C)oc2cc(OC(C)C)c(OCc3oc4cc(OC(C)C)c(OS(=O)(=O)O)cc4c3C(=O)OCC)cc12 | 30 |  |  |  | 
11 | COCCOC(=O)c1c(C)oc2cc(OC)c(OCc3oc4cc(OC)c(OS(=O)(=O)[O-])cc4c3C(=O)OCCOC)cc12.[Na+] | 375 |  |  | >1000 | 
12 | CCOC(=O)c1c(C)oc2cc(OC)c(OCc3oc4cc(OC)c(OS(=O)(=O)[O-])cc4c3C(=O)OCC)cc12.[Na+] | 60 |  | Active | 740 | 2100

Continued, in another order:

Row | IC50 (Prothrombin [1]; read-out: IC50) [µM] | IC50 (Prothrombin [1]; read-out: pIC50 (converted)) [µM] | inhibition (Prothrombin [4]) | SMILES | 2aPTT (Plasma [2]) [µM] | 2PT (Plasma [3]) [µM]
13 | > 3000 |  |  | COC(=O)c1c(C)oc2cc(OC)c(OS(=O)(=O)O)cc12 |  | 
14 | > 7000 |  |  | CCOC(=O)c1c(CN2CCOCC2)oc2cc(OC)c(OS(=O)(=O)O)cc12 |  | 
15 | > 3000 |  |  | COc1cc2oc(C)c(C(=O)OC(C)(C)C)c2cc1OS(=O)(=O)[O-].[Na+] | >2000 | 
16 | 13700 |  |  | CCOC(=O)c1c(C)oc2cc(OC(C)C)c(OS(=O)(=O)O)cc12 |  | 
17 | > 7100 |  |  | COc1cc2oc(C)c(C(=O)N3CCOCC3)c2cc1OCc1oc2cc(OC)c(OS(=O)(=O)[O-])cc2c1C(=O)N1CCOCC1.[Na+] | >1000 | 
18 | > 2000 |  |  | COc1cc2oc(C)c(C(=O)N3CCCCC3)c2cc1OS(=O)(=O)O |  | 
19 | 20600 | 20000 |  | CCOC(=O)c1c(C)oc2cc(OCC)c(OS(=O)(=O)O)cc12 |  | 
20 | > 3000 |  |  | C=CCOC(=O)c1c(C)oc2cc(OC)c(OS(=O)(=O)O)cc12 |  | 
21 | > 2000 |  |  | COCCOC(=O)c1c(C)oc2cc(OC)c(OS(=O)(=O)O)cc12 |  | 
22 | > 2500 |  |  | CCOC(=O)c1c(C)oc2cc(OC)c(OS(=O)(=O)O)cc12 |  | 
23 | > 25000 |  |  | CCOC(=O)c1c(C)oc2cc(OC(=O)N3CCOCC3)c(OS(=O)(=O)O)cc12 |  | 
24 | > 2000 |  |  | COc1cc2oc(C)c(C(=O)N3CCOCC3)c2cc1OS(=O)(=O)O |  | 
